Published values of several laboratories.
Protocols differ between the studies behind these lines.
emrE: emrE (Escherichia coli, UniProt P23895)
CHRNA9: Neuronal acetylcholine receptor subunit alpha-9 (CHRNA9, Homo sapiens, UniProt Q9UGM1)
CA9: Carbonic anhydrase 9 (CA9, Homo sapiens, UniProt Q16790)
MAOB: Amine oxidase [flavin-containing] B (MAOB, Homo sapiens, UniProt P27338)
HRH1: Histamine H1 receptor (HRH1, Homo sapiens, UniProt P35367)

For `CN1CC[C@@]2(C)c3cc(OC(=O)Nc4ccccc4)ccc3N(C)[C@@H]12`, the IC50 was < 10 µM (Retinaldehyde dehydrogenase 3 (ALDH1A3, Homo sapiens, UniProt P47895); enzyme activity, inhibitor).
For `Cc1nccc2c1[nH]c1ccccc12`, the Kd was 46 µM (emrE; binding, fluorescence).
The Kd of `CC1=C(O)C(=O)C=C2C1=CC=C1[C@@]2(C)CC[C@@]2(C)[C@@H]3C[C@](C)(C(=O)O)CC[C@]3(C)CC[C@]12C` is reported as 2.07 µM (Cytochrome P450 3A5 (CYP3A5, Homo sapiens, UniProt P20815); binding, BLI; SAS).
For `CCC[N+]1(C)CCN(c2ccccc2)CC1`, the EC50 was 60 µM (CHRNA9; ion current, agonist, two-electrode voltage clamp; oocytes).
The Ki of `N#C[Se]CCCCOc1ccc2c(-c3ccccc3)cc(=O)oc2c1` is reported as 0.211 µM (CA9; enzyme activity, inhibitor, stopped-flow).
The IC50 of `CC[C@H](C)[C@H](NC(=O)[C@H](C)NC(=O)[C@H](CCC(=O)O)NC(=O)[C@H](Cc1c[nH]cn1)NC(=O)[C@H](CC(C)C)NC(=O)[C@@H](NC(=O)[C@H](Cc1ccccc1)NC(=O)[C@H](CO)NC(=O)[C@@H](NC(=O)[C@H](CC(C)C)NC(=O)[C@H](CC(=O)O)NC(=O)[C@H](CC(C)C)NC(=O)[C@@H]1CCCN1)[C@@H](C)O)C(C)C)C(=O)O` is reported as 1900 µM (MAOB; enzyme activity, inhibitor, fluorescence).
`COc1cc2c(cc1OC)CN(CCc1ccc(NC(=O)c3cccc4c(=O)c5cccc(OC)c5[nH]c34)cc1)CC2` gave a Ki of > 10 µM (HRH1; cell-free assay).
The IC50 of `CCOC(=O)c1ccc(OC(=O)CCCCCN=C(N)N)cc1` is reported as 0.0236 µM (Urokinase-type plasminogen activator (PLAU, Homo sapiens, UniProt P00749); enzyme activity, inhibitor).
For `C[n+]1ccc(-c2cc[n+](C)cc2)cc1`, the Kd was 73 µM (emrE; binding, fluorescence).
`CC[C@H](C)[C@H](N)C(=O)N1CCC[C@H]1C(=O)N1CCC[C@H]1C(=O)NCC(=O)N[C@H](C(=O)N1CCC[C@H]1C(=O)N[C@@H](Cc1ccc(O)cc1)C(=O)O)C(C)C` has an IC50 of 9410 µM (MAOB; enzyme activity, inhibitor, fluorescence).
The Ki of `Cc1c(Cl)c(=O)oc2cc(OCCCC[Se]C#N)ccc12` is reported as 0.0429 µM (CA9; enzyme activity, inhibitor, stopped-flow).
`CCC[N+]1(CC)CCN(c2ccc(C#N)cc2)CC1` gave an EC50 of 1.9 µM (CHRNA9; ion current, agonist, two-electrode voltage clamp; oocytes).
For `CCCCC1CNC2CCc3ccc(OC)cc3C12` (racemic), the Ki was 0.135 µM (HRH1; ligand displacement, radioligand).
